Assay type in all cases: functional
Test [1] concerns Staphylococcus aureus. As to the kind of experiment: Potentiation of oxacillin-induced antimicrobial activity against methicillin-resistant Staphylococcus aureus NRS70 at 128 ug/ml relative to oxacillin alone.
Test [2] has as its system Staphylococcus aureus. As to the kind of experiment: Potentiation of ampicillin-induced antimicrobial activity against methicillin-resistant Staphylococcus aureus NRS123 at 256 ug/ml (reference value: ampicillin alone MIC = 12 ug/ml).
Test [3] relates to Staphylococcus aureus. Kind of test: Potentiation of oxacillin-induced antimicrobial activity against methicillin-resistant Staphylococcus aureus NRS100 at 128 ug/ml (reference value: oxacillin alone MIC = >256 ug/ml).
For test [4], the system named is Staphylococcus aureus. Kind of test: Potentiation of ampicillin-induced antimicrobial activity against methicillin-resistant Staphylococcus aureus NRS70 at 128 ug/ml relative to ampicillin alone.
For test [5], the system named is Staphylococcus aureus. As to the kind of experiment: Potentiation of oxacillin-induced antimicrobial activity against methicillin-susceptible Staphylococcus aureus ATCC 29213 at 256 ug/ml (reference value: oxacillin alone MIC = 0.4 ug/ml).
Test [6] concerns Staphylococcus aureus. As to the kind of experiment: Potentiation of ampicillin-induced antimicrobial activity against methicillin-resistant Staphylococcus aureus NRS100 at 128 ug/ml relative to ampicillin alone.
The test system of test [7] is Staphylococcus aureus. As to the kind of experiment: Potentiation of ampicillin-induced antimicrobial activity against methicillin-susceptible Staphylococcus aureus ATCC 29213 at 256 ug/ml (reference value: ampicillin alone MIC = 0.5 ug/ml).
In test [8] the test system is Staphylococcus aureus. Kind of test: Potentiation of oxacillin-induced antimicrobial activity against methicillin-resistant Staphylococcus aureus NRS100 at 128 ug/ml by checkerboard assay. The procedure, abridged: (§1)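 Checkerboard combination of oxacillin with the farnesol-type compound. Synergy scored by the fractional inhibitory concentration index (FICI).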
Test [9] relates to Staphylococcus aureus. Kind of test: Potentiation of oxacillin-induced antimicrobial activity against methicillin-resistant Staphylococcus aureus NRS123 at 256 ug/ml (reference value: oxacillin alone MIC = 24 ug/ml).
In test [10] the test system is Staphylococcus aureus. As to the kind of experiment: Antimicrobial activity against methicillin-resistant Staphylococcus aureus NRS100 by micro-dilution method. A digest of the protocol:
(§2)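 Broth microdilution MIC in cation-adjusted Mueller-Hinton II medium supplemented with 1% Tween-80 (CAMHB-T), needed to disperse the farnesol-type compounds. Compounds tested from 2 to 2048 μg/mL.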
On the technique in general: Dilution methods test growth across graded concentrations, often in twofold steps.

The subject of test [11] is Staphylococcus aureus. Kind of test: Antimicrobial activity against methicillin-resistant Staphylococcus aureus NRS70 by micro-dilution method. The procedure, abridged: as §2
In test [12] the test system is Staphylococcus aureus. Kind of test: Potentiation of oxacillin-induced antimicrobial activity against methicillin-resistant Staphylococcus aureus NRS123 at 256 ug/ml relative to oxacillin alone.
The subject of test [13] is Staphylococcus aureus. As to the kind of experiment: Antimicrobial activity against methicillin-susceptible Staphylococcus aureus ATCC 29213 by micro-dilution method. A digest of the protocol:
as §2

The test system of test [14] is Staphylococcus aureus. As to the kind of experiment: Potentiation of oxacillin-induced antimicrobial activity against methicillin-susceptible Staphylococcus aureus ATCC 29213 at 256 ug/ml relative to oxacillin alone.
For test [15], the system named is Staphylococcus aureus. Kind of test: Potentiation of oxacillin-induced antimicrobial activity against methicillin-resistant Staphylococcus aureus NRS70 at 128 ug/ml by checkerboard assay. A digest of the protocol:
as §1

The subject of test [16] is Staphylococcus aureus. Kind of test: Potentiation of oxacillin-induced antimicrobial activity against methicillin-resistant Staphylococcus aureus NRS70 at 128 ug/ml (reference value: oxacillin alone MIC = 32 ug/ml).
In test [17] the test system is Staphylococcus aureus. As to the kind of experiment: Potentiation of ampicillin-induced antimicrobial activity against methicillin-resistant Staphylococcus aureus NRS70 at 128 ug/ml (reference value: ampicillin alone MIC = 16 ug/ml).
For test [18], the system named is Staphylococcus aureus. As to the kind of experiment: Potentiation of ampicillin-induced antimicrobial activity against methicillin-resistant Staphylococcus aureus NRS123 at 256 ug/ml relative to ampicillin alone.
For test [19], the system named is Staphylococcus aureus. Kind of test: Antimicrobial activity against methicillin-resistant Staphylococcus aureus NRS123 by micro-dilution method. A digest of the protocol:
as §2

The test system of test [20] is Staphylococcus aureus. As to the kind of experiment: Potentiation of ampicillin-induced antimicrobial activity against methicillin-susceptible Staphylococcus aureus ATCC 29213 at 256 ug/ml relative to ampicillin alone.
Test [21] relates to Staphylococcus aureus. Kind of test: Potentiation of ampicillin-induced antimicrobial activity against methicillin-resistant Staphylococcus aureus NRS100 at 128 ug/ml (reference value: ampicillin alone MIC = 16 ug/ml).

By MIC is commonly meant the smallest concentration in the dilution series that meets the test's criterion for growth inhibition.

≈ marks a conversion by molar mass, not a printed value. A value given as a limit tells only on which side of the number the result lay.

As for `CC(C)=CCC/C(C)=C/CC/C(C)=C/CN`, the “fold change (FC)” value is listed as 1 in the test with Staphylococcus aureus [1]; 1 in the test on Staphylococcus aureus [4]; 2 in the test with Staphylococcus aureus [6]; 32 in the test with Staphylococcus aureus [12]; 0.8 in the test with Staphylococcus aureus [14]; 12 in the test on Staphylococcus aureus [18]. Further, the “fold change (FC)” value with Staphylococcus aureus [20] came out at 2.5. Also, the MIC in the test with Staphylococcus aureus [2] is 1 µg/mL; in the test with Staphylococcus aureus [3], greater than 256 µg/mL; with Staphylococcus aureus [5], 0.5 µg/mL; in the test with Staphylococcus aureus [7] it was 0.2 µg/mL; with Staphylococcus aureus [9] it was 0.75 µg/mL; in the test on Staphylococcus aureus [10] it was 256 µg/mL (≈ 1160 µM). The MIC in the test with Staphylococcus aureus [11] worked out at 256 µg/mL (≈ 1160 µM); against Staphylococcus aureus [13], 512 µg/mL (≈ 2310 µM); with Staphylococcus aureus [16], 32 µg/mL; in the test on Staphylococcus aureus [17] it was 16 µg/mL; against Staphylococcus aureus [19], 512 µg/mL (≈ 2310 µM); in the test with Staphylococcus aureus [21], 8 µg/mL. In addition, the “fractional inhibitory concentration index (FICI)” value in the test on Staphylococcus aureus [8] and in the test with Staphylococcus aureus [15] was 0.53 - 1.13 in each case.
